Structures are written as SMILES. ≈ marks a conversion by molar mass, not a printed value. Calls of active or inactive are those of the source. A value given as a limit tells only on which side of the number the result lay.

Data set [1] has as its system A2780TC. Briefly: Antitumor activity against paclitaxel resistant human A2780TC cells xenografted in nude mouse assessed as reduction in tumor growth at 5 mg/kg/day, ip administered for 5 days/ week and measured every 7 days for 21 days. It is filed as functional, organism-based. As to conditions: time 21.0 day.
The nature of data set [2]: Drug concentration in naive BALB/C mouse liver at 21 mg/kg, ip administered as single dose incubated for 24 hrs followed by heparin treatment by LC-MS/MS analysis. It is filed as ADME, organism-based. As to conditions: in vivo. The method, boiled down:
(§1)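 Healthy male BALB/c mice, 4–6 weeks old, given a single i.p. 21 mg/kg prodrug dose in saline. At 24 h, heparin i.p. (5000 U/kg), then sacrifice under CO2. Organs homogenised with acetonitrile containing internal standard, centrifuged, filtered and quantified by LC-MS/MS against calibration curves. n = 3 per time point.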

A short description of data set [3]: Permeability of the compound at pH 7.4 at 500 uM incubated for 5 hrs by PAMPA based UV/LC-MS analysis. It is filed as ADME. As to conditions: read-out: permeability. In a few lines:
(§2)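 Donor: compound diluted from 1 mM DMSO stock to 500 µM final in phosphate buffer (pH 7.4, 25 mM). Filter coated with 1% phosphatidylcholine in dodecane; acceptor 50% DMSO/phosphate buffer. 5 h at room temperature with gentle shaking. Donor and acceptor measured by UV/LC-MS; Papp and %MR calculated by equation. Three independent experiments.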
(In PAMPA a lipid-coated filter parts donor from acceptor wells.)

The nature of data set [4]: Aqueous solubility of the compound at 1 mg incubated for 24 hrs under shaking condition by LC-MS/MS analysis. As to conditions: water. It is filed as physicochemical.
The nature of data set [5]: Drug concentration in naive BALB/C mouse kidney at 21 mg/kg, ip administered as single dose incubated for 24 hrs followed by heparin treatment by LC-MS/MS analysis. It is filed as ADME, organism-based. As to conditions: in vivo. In a few lines: as §1
The target of another data set is plasmin (Homo sapiens, UniProt P00747). Briefly: Stability of the compound in human plasmin solution assessed as half life at 7.5 mM measured up to 24 hrs by UV/LC-MS analysis. It is filed as ADME. In a few lines: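 Human plasmin mixed with Tris buffer (pH 7.4, 100 mM) and prodrug (7.5 mM DMSO stock), incubated at 37 °C. Samples taken from 0 to 24 h, quenched with cold acetonitrile and centrifuged; analysed by UV/LC-MS. t1/2 is time to 50% hydrolysis.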
plasmin, sequence (P00747 97-580 limits assumed): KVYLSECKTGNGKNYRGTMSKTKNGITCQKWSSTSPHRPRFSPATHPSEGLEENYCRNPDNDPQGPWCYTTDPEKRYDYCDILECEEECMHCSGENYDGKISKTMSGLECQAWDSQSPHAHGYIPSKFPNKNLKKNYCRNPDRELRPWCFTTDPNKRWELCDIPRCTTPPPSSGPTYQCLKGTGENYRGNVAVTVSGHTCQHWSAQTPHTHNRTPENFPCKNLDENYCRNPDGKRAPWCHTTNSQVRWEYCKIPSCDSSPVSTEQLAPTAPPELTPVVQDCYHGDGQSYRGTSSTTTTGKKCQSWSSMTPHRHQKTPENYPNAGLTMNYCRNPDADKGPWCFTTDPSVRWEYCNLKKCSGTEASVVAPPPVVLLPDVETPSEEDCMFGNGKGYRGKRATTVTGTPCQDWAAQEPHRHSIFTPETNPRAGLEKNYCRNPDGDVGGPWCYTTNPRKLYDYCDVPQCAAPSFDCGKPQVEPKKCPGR
plasmin, sequence (P00747 581-810 limits assumed): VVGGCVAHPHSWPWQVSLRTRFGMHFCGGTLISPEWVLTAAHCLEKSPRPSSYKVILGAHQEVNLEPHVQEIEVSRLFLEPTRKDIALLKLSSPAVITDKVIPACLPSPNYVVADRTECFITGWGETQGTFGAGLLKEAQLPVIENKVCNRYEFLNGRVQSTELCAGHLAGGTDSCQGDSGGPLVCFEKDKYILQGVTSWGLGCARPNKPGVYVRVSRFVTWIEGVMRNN

Data set [6] is described as follows: Stability of the compound in human plasma assessed as half life at 3 mM measured up to 24 hrs by UV/LC-MS analysis. It is filed as ADME, cell-free.
Data set [7] can be described thus: Drug concentration in nude female mouse tumor mass xenografted with human A2780 cells at 21 mg/kg, ip administered as single dose incubated for 24 hrs followed by heparin treatment by LC-MS/MS analysis. It is filed as ADME, organism-based, Neoplasm. As to conditions: in vivo. The method, boiled down:
(§3)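 Female nude mice, xenografted subcutaneously with 2.5 × 10^6 A2780TC cells or left non-xenografted, two per group. Single i.p. dose: Si113 9.5 mg/kg in DMSO or prodrug 21 mg/kg in saline. At 24 h, heparin i.p. (5000 U/kg), then sacrifice under CO2. Plasma, tumour and organs extracted with acetonitrile/internal standard and analysed by LC-MS/MS.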
A general note: In xenograft studies the graft and the host belong to different species.

Data set [8] in a line: Drug concentration in nude female mouse ovarian tissue xenografted with human A2780 cells at 21 mg/kg, ip administered as single dose incubated for 24 hrs followed by heparin treatment by LC-MS/MS analysis. As to conditions: in vivo. It is filed as ADME, organism-based, Female gonad. The method, boiled down:
as §3

The test system of data set [9] is Huh-7. Briefly: Cytotoxicity against human Huh-7 cells assessed as reduction in cell viability measured after 72 hrs by MTT assay. It is filed as functional, cell-based. As to conditions: Huh-7, 72 h. In a few lines: (§4)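 HepG2, Huh-7 or A2780 cells in DMEM with 10% FBS, 37 °C, 5% CO2. 2.5 × 10^4 cells seeded per well; compounds in DMSO added next day at 0.1, 1.0, 10.0 and 100.0 µM for 24, 48 or 72 h. IC50 from MTT dose-response by sigmoid fit. Means ± S.D. of three independent experiments in triplicate.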
On the technique in general: Tetrazolium dyes change colour on reduction, which living cells bring about.

A short description of data set [10]: Drug concentration in nude female mouse ovarian tissue xenografted with human A2780 cells at 9.5 mg/kg, ip administered as single dose incubated for 24 hrs followed by heparin treatment by LC-MS/MS analysis. It is filed as ADME, organism-based, Female gonad. As to conditions: in vivo. The method, boiled down:
as §3

Data set [11] has as its target T1, Serine/threonine-protein kinase Sgk1 (Homo sapiens) (UniProt O00141).
T1 sequence (whole entry): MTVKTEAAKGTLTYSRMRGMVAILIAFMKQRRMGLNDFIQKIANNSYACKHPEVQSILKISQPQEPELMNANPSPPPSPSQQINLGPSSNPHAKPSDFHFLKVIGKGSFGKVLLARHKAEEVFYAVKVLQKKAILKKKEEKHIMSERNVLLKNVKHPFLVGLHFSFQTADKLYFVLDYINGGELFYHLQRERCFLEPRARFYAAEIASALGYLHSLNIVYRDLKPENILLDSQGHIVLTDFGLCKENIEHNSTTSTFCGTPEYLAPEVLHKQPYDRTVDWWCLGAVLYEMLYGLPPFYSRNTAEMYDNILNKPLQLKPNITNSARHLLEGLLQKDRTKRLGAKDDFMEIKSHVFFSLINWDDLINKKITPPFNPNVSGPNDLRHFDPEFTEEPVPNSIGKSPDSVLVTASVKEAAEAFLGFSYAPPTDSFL
Briefly: Inhibition of Sgk1 (unknown origin) at 0.6 uM using peptide substrate incubated for 30 mins in the presence of ATP by scintillation counting method relative to control.

For data set [12], the target named is T1, Serine/threonine-protein kinase Sgk1 (Homo sapiens). The data set can be described thus: Inhibition of Sgk1 (unknown origin) at 12.5 uM using peptide substrate incubated for 30 mins in the presence of ATP by scintillation counting method relative to control.
Data set [13] can be described thus: Metabolic stability in human liver microsomes assessed as parent compound remaining at 50 uM incubated for 1 hr in the presence of NADPH regenerating system by UV/LC-MS analysis. It is filed as ADME, Microsome. As to conditions: read-out: Stability. In a few lines: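 Human liver microsomes (0.2 mg/mL) with NADPH regenerating system and 50 µM compound in DMSO/phosphate buffer (pH 7.4, 25 mM), 1 h at 37 °C. Reaction quenched with acetonitrile and centrifuged; supernatant dried, taken up in methanol, and unmetabolised compound measured by UV/LC-MS. Three independent experiments.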

For data set [14], the system named is HepG2. Briefly: Cytotoxicity against human HepG2 cells assessed as reduction in cell viability measured after 24 hrs by MTT assay. As to conditions: HepG2, 24 h. It is filed as functional, cell-based. In a few lines: as §4
Data set [15] relates to HepG2. Briefly: Antitumor activity against human HepG2 cells xenografted in female nude mouse assessed as reduction in tumor growth at 9.5 mg/kg, ip administered for 5 days/week and measured every 7 days for 21 days. It is filed as functional, organism-based. As to conditions: time 21.0 day, in the assay text read “administered daily” for “administered for 5 days/week”. The method, boiled down: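 HepG2 cells (2.5 × 10^6, in 1:1 serum-free RPMI/Matrigel) injected subcutaneously in the dorsal posterior-lateral right region of 6-week-old female nude mice. Five mice per group, randomised. Dosing i.p. five days/week, started when tumours reached 100 mm3. Si113 was given in DMSO and prodrugs in saline, dosed to equal molar amounts. Caliper volume (π/6 × a2 × b) measured every 7 days; on day 21 tumours were excised and weighed.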

Data set [16] has as its system HepG2. Briefly: Cytotoxicity against human HepG2 cells assessed as reduction in cell viability measured after 48 hrs by MTT assay. It is filed as functional, cell-based. As to conditions: HepG2, 48 h. The method, boiled down:
as §4

Data set [17] deals with A2780. Briefly: Cytotoxicity against human A2780 cells assessed as reduction in cell viability measured after 24 hrs by MTT assay. It is filed as functional, cell-based. As to conditions: A2780, 24 h. The method, boiled down:
as §4

The nature of data set [18]: Drug concentration in nude female mouse tumor mass xenografted with human A2780 cells at 9.5 mg/kg, ip administered as single dose incubated for 24 hrs followed by heparin treatment by LC-MS/MS analysis. As to conditions: in vivo. It is filed as ADME, organism-based, Neoplasm. The method, boiled down: as §3
Data set [19] concerns Huh-7. The data set can be described thus: Cytotoxicity against human Huh-7 cells assessed as reduction in cell viability measured after 48 hrs by MTT assay. It is filed as functional, cell-based. As to conditions: Huh-7, 48 h. In a few lines: as §4
Data set [20] concerns A2780. Briefly: Cytotoxicity against human A2780 cells assessed as reduction in cell viability measured after 48 hrs by MTT assay. It is filed as functional, cell-based. As to conditions: A2780, 48 h. The method, boiled down: as §4
Data set [21] concerns A2780TC. The data set can be described thus: Antitumor activity against paclitaxel resistant human A2780TC cells xenografted in nude mouse assessed as reduction in tumor volume at 9.3 mg/kg/day, ip administered for 5 days/ week and measured every 7 days for 21 days. As to conditions: time 21.0 day. It is filed as functional, organism-based.
Data set [22] deals with HepG2. Briefly: Cytotoxicity against human HepG2 cells assessed as reduction in cell viability measured after 72 hrs by MTT assay. It is filed as functional, cell-based. As to conditions: HepG2, 72 h. In a few lines:
as §4

Data set [23] can be described thus: Permeability of the compound at pH 7.4 assessed as membrane retension at 500 uM incubated for 5 hrs by PAMPA based UV/LC-MS analysis. As to conditions: pH 7.4, 5 h. It is filed as ADME. In a few lines: as §2
Data set [24] deals with A2780. The data set can be described thus: Cytotoxicity against human A2780 cells assessed as reduction in cell viability measured after 72 hrs by MTT assay. It is filed as functional, cell-based. As to conditions: A2780, 72 h. In a few lines:
as §4

For data set [25], the system named is Huh-7. The data set can be described thus: Cytotoxicity against human Huh-7 cells assessed as reduction in cell viability measured after 24 hrs by MTT assay. It is filed as functional, cell-based. As to conditions: Huh-7, 24 h. In a few lines:
as §4

The test system of data set [26] is A2780TC. The data set can be described thus: Antitumor activity against paclitaxel resistant human A2780TC cells xenografted in nude mouse assessed as reduction in tumor volume at 9.3 mg/kg/day, ip administered for 5 days/ week and measured every 7 days for 21 days in the presence of paclitaxel. It is filed as functional, organism-based. As to conditions: time 21.0 day.

As for `CC(=O)O[C@H]1C(=O)[C@@]2(C)[C@H]([C@H](OC(=O)c3ccccc3)[C@]3(O)C[C@H](OC(=O)[C@H](O)[C@@H](NC(=O)c4ccccc4)c4ccccc4)C(C)=C1C3(C)C)[C@]1(OC(C)=O)CO[C@@H]1C[C@@H]2O`, the result with A2780TC [1] was inactive.
By solubility (thermodynamic) is commonly meant the concentration in solution at equilibrium with solid. The term half-life denotes the time needed for the level to fall by half in the phase considered. As for `C[C@@H](N)C(=O)N[C@@H](Cc1ccccc1)C(=O)N[C@@H](CCCCN)C(=O)NCCCCC(=O)OCCNc1nc(NCCc2ccccc2)c2cnn(/C=C/c3ccccc3)c2n1.O=C(O)C(F)(F)F.O=C(O)C(F)(F)F`, the Drug uptake in [2] was found to be 11.05 nmol/g; in data set [5], 3.01 nmol/g. Moreover, the Papp at 5 h, 500 µM in data set [3] came out at 0.2 ×10⁻⁶ cm/s. In data set [4], this compound came in with a thermodynamic solubility at 24 h greater than 1000 µg/mL. The half-life at 7500 µM at plasmin is 3.1 h. Besides, the half-life in [6] was 4.6 h.
As for `C[C@@H](N)C(=O)N[C@@H](Cc1ccccc1)C(=O)N[C@@H](CCCCN)C(=O)OCCNc1nc(NCCc2ccccc2)c2cnn(/C=C/c3ccccc3)c2n1.O=C(O)C(F)(F)F.O=C(O)C(F)(F)F`, the Drug uptake in [7] came to 5.69 nmol/g; in data set [8], 4.11 nmol/g; in data set [2], 0.81 nmol/g; in [5], 1.77 nmol/g. Besides, the Papp at 5 h, 500 µM in data set [3] is 0.2 ×10⁻⁶ cm/s. In addition, the thermodynamic solubility at 24 h in data set [4] was greater than 1000 µg/mL. At plasmin, the half-life at 7500 µM was 1.5 h. The half-life in data set [6] was 0.3 h.
The IC50 is the concentration needed to halve the response being measured. What is called inhibition is the drop in the measured response relative to a control, in per cent. `OCCNc1nc(NCCc2ccccc2)c2cnn(/C=C/c3ccccc3)c2n1`: the IC50 in the data set on Huh-7 [9] was found to be 0.58 µM; with HepG2 [14], 15.9 µM; in the data set on HepG2 [16], 8.29 µM; in the data set with A2780 [17], 25.6 µM; in the data set with Huh-7 [19] it was 1.88 µM; in the data set with A2780 [20], 4.56 µM. The half-inhibitory concentration (IC50) in the data set with HepG2 [22] is 3.15 µM; with A2780 [24], 3.47 µM; in the data set with Huh-7 [25], 2.05 µM. The Drug uptake in data set [10] is reported as 1.89 nmol/g; in data set [18], 2.2 nmol/g. In addition, the results for the inhibition in data set [11] and in data set [12] were 75% and greater than 90%, respectively. In addition, the remaining at 1 h, 50 µM in [13] amounted to 84%. In addition, the outcome with HepG2 [15], with A2780TC [21] and with A2780TC [26] was Active. In addition, the Papp at 5 h, 500 µM in data set [3] came to 2.6 ×10⁻⁶ cm/s. In [4], this compound returned a thermodynamic solubility at 24 h of 0.4 µg/mL (≈ 0.999 µM). The permeability in data set [23] is given as 86.2%.
